The record followed here is PubChem BioAssay.

Experiment [1] is described as follows: inhibitors of TNFa-induced NFkB p65 translocation, primary screen, imaging, HUVEC, MLSMR starter and 10KST1 sets (AID 438;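 active means inhibition above 20% together with a positive visual image hit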;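 further: compound added about 3h40 before a 20 min TNFalpha stimulation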;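 on inhibition: signal is the nuclear over cytoplasmic p65 intensity ratio per well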). The settings on record: HUVEC TNFa-induced p65 nuclear translocation; cell count: measured here: nuclei count (cytotoxicity indicator), at 2.08 µM; inhibition: at 2 µM, stronger effect = higher value, 0% TNFa-plus-vehicle, 100% no-TNFa wells.
Experiment [2] is described as follows: inhibitors of mutant huntingtin aggregation, primary screen, imaging, exon1htt(103Q)mCFP cells, high-content imaging (AID 483;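 active means visual image review flags a hit and inhibition of aggregation exceeds 20%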;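 further: compound exposure lasted 3 days before fixation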;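 on nuclei count: percent of the per-plate median nuclei count of sample wells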). The settings on record: exon1htt(103Q)mCFP cell line, aggregate imaging, at 2 µM; inhibition of aggregation: stronger effect = higher value; nuclei count: measured here: cell count, toxicity.
The nature of experiment [3]: inhibitors of E-selectin induction by TNFa, primary screen, imaging, HUVEC, immunofluorescence, MLSMR starter and 10KST1 sets (AID 487).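 On inhibition: signal is fraction of cell area covered by stained E-selectin grains.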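 On nuclei count: 100% = median nuclei count of all wells on the same plate.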 The following applies: HUVEC TNFalpha-induced E-selectin immunofluorescence imaging, at 2 µM; inhibition: stronger effect = higher value; nuclei count: measured here: cell number, toxicity.
Experiment [4] concerns the target Voltage-gated potassium channel subunit beta-2 (Rattus norvegicus) (UniProt P62483). Nature of the experiment: KvBeta enzyme negative modulators, primary screen, biochemical, NADPH fluorescence (AID 622;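 active means fluorescence slope higher than the sample average by over 3 SD, cut at about -0.22 in these data, passing the limit was not always enough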;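 further: slope of raw intensity against log time taken from 70 to 1610 s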). The settings on record: recombinant KvBeta, 4-cyanobenzaldehyde reduction, at 10 µM, stronger effect = higher value.
Experiment [5] shares this target. Description: KvBeta positive modulators, primary screen, biochemical, NADPH fluorescence (AID 623;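 active means NADPH fluorescence slope more negative than the mean of all samples by about 3 SD, 99.7% confidence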;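 further: fluorescence intensity change per second fitted from 20 to 320 s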). The following applies: Recombinant KvBeta, NADPH fluorescence decrease slope, 10 min; at 10 µM; stronger effect = lower value.
For experiment [6], the target named is Muscarinic acetylcholine receptor M4 (Homo sapiens) (UniProt P08173). Nature of the experiment: compounds altering M4/GIRK thallium flux, either direction, primary screen, M4 allosteric agonist project, cell-based, HEK293 M4/GIRK, BTC-AM (AID 625;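 active means fluorescence slope after compound addition differing from the mean of all tested samples at 99.7% confidence, mostly higher but some lower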;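 further: thallium influx through GIRK channels coupled to M4 in HEK293 cells with BTC-AM dye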). The settings on record: at 10 µM, actives lie on both sides. Summed up:
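System: HEK293 cells with M4 receptor and GIRK channels | Incubation: Cells overnight at 37 °C, BTC-AM loading 1 h, reads 2 min total | Technique: Kinetic BTC-AM fluorescence sampled at 1 Hz, 10 s pre-addition baseline | Measure: Post-addition slope, 15–24 s, of baseline-normalized fluorescence | Control set: Carbachol positive, DMSO negative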

Experiment [7] can be described thus: inhibitors of Sendai virus-induced IRF3 signaling, primary screen, TLR/RLR signaling modifier project, cell-based, Sendai virus stimulus, luciferase, 10K MLSCN set (AID 602276;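 active means inhibition at or above 50% at 10 µM; inactive means inhibition below 50%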;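 further: firefly luciferase from ISG56 promoter only with Renilla not read in this screen; 0% = Sendai virus plus DMSO and 100% = medium plus DMSO without virus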). The settings on record: HEK293 RL24 IRF3 luciferase reporter, at 10 µM, stronger effect = higher value. On the technique in general: A reporter such as luciferase makes a cellular process visible.

Experiment [8] can be described thus: inhibitors of poly I:C-induced TLR3 signaling, primary screen, cell-based, poly I:C stimulus, luciferase, 10K MLSCN set (AID 602277;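 active means inhibition of the reporter signal at or above 50%; inactive means inhibition below 50%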). The following applies: HEK293-TLR3 RL24 IRF3 luciferase reporter, at 10 µM, stronger effect = higher value.

The source made the active and inactive calls.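 How the source made its calls, unless noted: active means visually confirmed hit in the image check and inhibition above 20%; inconclusive means visually confirmed hit but inhibition not above 20%; inactive means no visual hit in the image check.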

Voltage-gated potassium channel subunit beta-2 (Rattus norvegicus), sequence (P62483 whole entry, looked up): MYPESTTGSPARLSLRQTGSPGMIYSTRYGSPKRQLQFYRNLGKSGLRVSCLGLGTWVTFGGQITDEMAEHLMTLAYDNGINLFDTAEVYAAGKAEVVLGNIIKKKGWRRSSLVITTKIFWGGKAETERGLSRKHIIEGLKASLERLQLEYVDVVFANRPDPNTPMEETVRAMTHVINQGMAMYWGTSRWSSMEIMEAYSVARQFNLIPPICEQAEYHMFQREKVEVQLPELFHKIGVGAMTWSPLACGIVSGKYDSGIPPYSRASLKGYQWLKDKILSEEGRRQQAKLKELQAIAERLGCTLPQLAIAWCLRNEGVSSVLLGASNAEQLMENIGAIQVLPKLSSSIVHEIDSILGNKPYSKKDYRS
Muscarinic acetylcholine receptor M4 (Homo sapiens), sequence (P08173 whole entry, looked up): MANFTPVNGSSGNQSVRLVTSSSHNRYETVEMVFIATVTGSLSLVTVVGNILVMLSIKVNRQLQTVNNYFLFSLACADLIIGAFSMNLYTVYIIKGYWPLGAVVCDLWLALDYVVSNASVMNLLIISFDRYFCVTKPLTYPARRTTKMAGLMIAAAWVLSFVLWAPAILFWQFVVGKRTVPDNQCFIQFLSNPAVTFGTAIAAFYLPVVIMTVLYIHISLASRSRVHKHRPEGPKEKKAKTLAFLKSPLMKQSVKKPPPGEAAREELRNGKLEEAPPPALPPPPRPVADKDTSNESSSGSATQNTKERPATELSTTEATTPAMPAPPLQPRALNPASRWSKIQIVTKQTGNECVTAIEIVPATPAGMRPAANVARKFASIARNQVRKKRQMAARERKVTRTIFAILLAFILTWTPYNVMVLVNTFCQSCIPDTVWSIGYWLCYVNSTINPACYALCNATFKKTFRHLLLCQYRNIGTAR

As for `Cc1c(NS(=O)(=O)c2ccc3c(c2)c(=O)n(C)c(=O)n3C)c(=O)n(-c2ccccc2)n1C`, the cell count in experiment [1] amounted to 394. The inhibition in experiment [1] was -4.4% (inactive); in experiment [3], -27.8% (inactive); in experiment [7], 11.2% (inactive); in experiment [8], 25% (inactive). Besides, the inhibition of aggregation in experiment [2] was -4.4% (inactive). Besides, the nuclei count was found to be 124% in experiment [2] and 115% in experiment [3]. For the same compound, the results for the fluorescence slope in experiment [4] and in experiment [6] were -0.412 (inactive) and 0.00512 (inactive), respectively. Besides, the NADPH fluorescence slope in experiment [5] is 0.000112 (inactive).

As for `CCCCNS(=O)(=O)c1ccc(OC)c2ncccc12`, the cell count in experiment [1] was 568. Further, the inhibition is 4.1% (inactive) in experiment [1], -1.9% (inactive) in experiment [3], -12.5% (inactive) in experiment [7] and -11.5% (inactive) in experiment [8]. Also, in experiment [2], the inhibition of aggregation was 16.3% (inactive). For the same compound, the nuclei count in experiment [2] stood at 115%; in experiment [3], 93%. Moreover, the fluorescence slope was -0.337 (inactive) in experiment [4] and 0.00627 (inactive) in experiment [6]. Moreover, the NADPH fluorescence slope in experiment [5] was -4.1e-05 (inactive).

In the case of `COc1ccc(Nc2nc(OC)nc(N3CCN(c4ccc(OC)cc4)CC3)n2)cc1`, the cell count in experiment [1] was found to be 646. In addition, the inhibition in experiment [1] was -0.5% (inactive); in experiment [3], -14.1% (inactive); in experiment [7] it was 14% (inactive); in experiment [8] it was -11.1% (inactive). Further, the inhibition of aggregation in experiment [2] is -13.1% (inactive). The nuclei count in experiment [2] is 93.5%; in experiment [3] it was 100%. Besides, the fluorescence slope in experiment [4] is -0.555 (inactive); in experiment [6], 0.00593 (inactive). For the same compound, the NADPH fluorescence slope in experiment [5] was -3.4e-05 (inactive).

Turning to `C/C(Cl)=C\Cn1c(Nc2ccc(C)cc2)nc2c1c(=O)n(C)c(=O)n2C`, in experiment [1], the cell count amounted to 533. For the same compound, the inhibition in experiment [1] is -1.1% (inactive); in experiment [3] it was -73.9% (inactive); in experiment [7], 16.1% (inactive); in experiment [8], 17.5% (inactive). Further, in experiment [2], the inhibition of aggregation was 24.5% (inactive). The nuclei count in experiment [2] came out at 78.9%; in experiment [3] it was 117%. The fluorescence slope in experiment [4] is -0.572 (inactive); in experiment [6], 0.00543 (inactive). In addition, the NADPH fluorescence slope in experiment [5] was -4.2e-05 (inactive).

Take `CCSC1(SCC)N=C(N)C2(C#N)C(c3ccccc3)NC(C)=C(C)C12C#N` (centres undefined): the cell count in experiment [1] was 422. Moreover, the inhibition was 2% (inactive) in experiment [1], -15.4% (inactive) in experiment [3], 7.48% (inactive) in experiment [7] and 17.3% (inactive) in experiment [8]. Further, in experiment [2], the inhibition of aggregation is 13.7% (inactive). In addition, the nuclei count in experiment [2] is 108%; in experiment [3], 120%. The results for the fluorescence slope in experiment [4] and in experiment [6] were -0.401 (inactive) and 0.00608 (inactive), respectively. The NADPH fluorescence slope in experiment [5] was -1.2e-05 (inactive).

As for `Cc1cccn2c(=O)c3cc(C#N)c(=NC(=O)c4ccncc4)n(Cc4ccco4)c3nc12`, the cell count in experiment [1] turned out to be 386. Moreover, the inhibition is -1% (inactive) in experiment [1], -36.9% (inactive) in experiment [3], 10.3% (inactive) in experiment [7] and 19.4% (inactive) in experiment [8]. Also, in experiment [2], the inhibition of aggregation was 5% (inactive). The nuclei count in experiment [2] was 99.9%; in experiment [3] it was 114%. In addition, the fluorescence slope was -0.535 (inactive) in experiment [4] and 0.00818 (inactive) in experiment [6]. Further, in experiment [5], the NADPH fluorescence slope is -1.2e-05 (inactive).

Regarding `N#Cc1nc(-c2ccc(Cl)cc2)oc1NCCc1ccccn1`, the cell count in experiment [1] worked out at 238. Besides, the inhibition in experiment [1] was 18.4% (inactive); in experiment [3] it was -40.5% (inactive); in experiment [7] it was 24.4% (inactive); in experiment [8], -35% (inactive). Moreover, the inhibition of aggregation in experiment [2] was -7.2% (inactive). The nuclei count in experiment [2] is 107%; in experiment [3], 97.9%. Moreover, the fluorescence slope in experiment [4] was -0.59 (inactive); in experiment [6], 0.00656 (inactive). In addition, in experiment [5], the NADPH fluorescence slope is -2.8e-06 (inactive).

In the case of `CCOC(=O)N1CCN(C(=O)c2ccc3nc4cc(Cl)ccc4c(=O)n3c2)CC1`, the cell count in experiment [1] amounted to 726. Also, the inhibition is -8.8% (inactive) in experiment [1], 17.6% (inactive) in experiment [3], 6.58% (inactive) in experiment [7] and 6.7% (inactive) in experiment [8]. For the same compound, the inhibition of aggregation in experiment [2] is -19.4% (inactive). Also, the nuclei count in experiment [2] and in experiment [3] was 118% throughout. In addition, the fluorescence slope is -0.0121 (inactive) in experiment [4] and 0.00404 (inactive) in experiment [6]. Besides, in experiment [5], the NADPH fluorescence slope was 2.7e-06 (inactive).

With `Cc1cc(NC(=O)C2CCCC2)nc2c1c(=O)oc1ccccc12`, the cell count in experiment [1] worked out at 601. Moreover, the inhibition in experiment [1] is -3.4% (inactive); in experiment [3] it was -16.3% (inactive); in experiment [7], 7.38% (inactive); in experiment [8], 9.88% (inactive). Further, in experiment [2], the inhibition of aggregation is 12.4% (inactive). The nuclei count came out at 98.2% in experiment [2] and 106% in experiment [3]. The fluorescence slope is -0.578 (inactive) in experiment [4] and 0.00687 (inactive) in experiment [6]. For the same compound, the NADPH fluorescence slope in experiment [5] was -4.4e-05 (inactive).

As for `CCOc1ccc(NC(=O)c2ccncc2)cc1`, in experiment [1], the cell count was 631. The inhibition was 3.6% (inactive) in experiment [1], -122% (inactive) in experiment [3], -5.38% (inactive) in experiment [7] and -19.1% (inactive) in experiment [8]. Further, the inhibition of aggregation in experiment [2] is 8.2% (inactive). The nuclei count in experiment [2] came out at 98.3%; in experiment [3], 106%. For the same compound, the fluorescence slope in experiment [4] was -0.466 (inactive); in experiment [6], 0.0047 (inactive). Besides, in experiment [5], the NADPH fluorescence slope was -4.7e-05 (inactive).

On to `C=CCn1cc(C(=O)NCCOC)c(=O)c2cc(S(=O)(=O)N(CC)CC)ccc21`, for which, in experiment [1], the cell count was 580. Besides, the inhibition in experiment [1] is -15.8% (inactive); in experiment [3], -11.3% (inactive); in experiment [7], 7.34% (inactive); in experiment [8], 17.4% (inactive). Besides, the inhibition of aggregation in experiment [2] was 7.1% (inactive). Moreover, the results for the nuclei count in experiment [2] and in experiment [3] were 81.2% and 115%, respectively. In addition, the fluorescence slope was -0.607 (inactive) in experiment [4] and 0.00635 (inactive) in experiment [6]. Further, the NADPH fluorescence slope in experiment [5] was 1.4e-05 (inactive).

For `COC(=O)C(C)Sc1nc2c(c(=O)n(C)c(=O)n2C)n1Cc1cccc(C)c1` (centres undefined), in experiment [1], the cell count amounted to 474. The inhibition in experiment [1] is 3.8% (inactive); in experiment [3] it was -27.3% (inactive); in experiment [7], 18.9% (inactive); in experiment [8], 26.2% (inactive). Further, the inhibition of aggregation in experiment [2] is -2.4% (inactive). Further, the values for the nuclei count in experiment [2] and in experiment [3] were 99.3% and 117%, respectively. For the same compound, the fluorescence slope in experiment [4] is -0.553 (inactive); in experiment [6] it was 0.00598 (inactive). The NADPH fluorescence slope in experiment [5] was -3.9e-05 (inactive).

In the case of `O=C(N1CCN(Cc2ccccc2)CC1)C12CC3CC(CC(C3)C1)C2`, the cell count in experiment [1] was 530. Further, the inhibition in experiment [1] was -4.3% (inactive); in experiment [3], -15.4% (inactive); in experiment [7], 17% (inactive); in experiment [8], 8.52% (inactive). Besides, the inhibition of aggregation in experiment [2] is 2% (inactive). Further, the nuclei count in experiment [2] was found to be 88.3%; in experiment [3] it was 92.7%. In addition, the fluorescence slope was -0.327 (inactive) in experiment [4] and 0.00533 (inactive) in experiment [6]. The NADPH fluorescence slope in experiment [5] is -4.6e-05 (inactive).

Take `COc1ccc(OCCCC(=O)Nc2ccc3c(c2)OCCO3)cc1`: the cell count in experiment [1] came out at 467. The inhibition in experiment [1] is 10.1% (inactive); in experiment [3] it was -237% (inactive); in experiment [7], -5.01% (inactive); in experiment [8] it was -17.3% (inactive). Further, in experiment [2], the inhibition of aggregation is -6.5% (inactive). For the same compound, the results for the nuclei count in experiment [2] and in experiment [3] were 104% and 140%, respectively. For the same compound, the fluorescence slope is -0.299 (inactive) in experiment [4] and 0.00647 (inactive) in experiment [6]. The NADPH fluorescence slope in experiment [5] is -2.2e-05 (inactive).

What is called inhibition is the change of the read-out against control, counted positive when it falls.
